This note sets out measurements from ChEMBL document CHEMBL1149190, “Generation of new protein kinase inhibitors utilizing cytochrome p450 mutant enzymes for indigoid synthesis” (J Med Chem, 2004).

The target in assay [1] is Cyclin-dependent kinase 5/CDK5 activator 1 (Homo sapiens, UniProt Q00535). The assay can be described thus: Inhibition of Cyclin-dependent kinase 5-p35nck5a. Type of assay: protein-complex assay. Summed up:
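Recombinant CDK5 and p25 (truncated p35), each expressed in E. coli as a GST fusion and glutathione-agarose purified, mixed in equal amounts. Read by P81 filter capture and scintillation counting. Expressed as % of uninhibited activity. Duplicates; IC50 determined.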

Assay [2] has as its target T1, Glycogen synthase kinase-3 (Homo sapiens, UniProt P49840+P49841). The assay can be described thus: Inhibition of porcine GSK-3-alpha/beta kinase. Type of assay: protein assay, Sus scrofa. Conditions: target entry is the homologue from another species. In outline:
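Porcine brain GSK-3α/β, purified on immobilized axin and diluted 1/100 in 1 mg/mL BSA with 10 mM DTT. Substrate GS-1 phosphopeptide in buffer A (Tris-HCl pH 7.5, MgCl2, EGTA, DTT, heparin) with 15 µM [γ-33P]ATP, 30 min at 30 °C. Read by P81 filter binding and scintillation counting. Duplicates; IC50 as % of control activity.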

Assay [3] concerns the target Cyclin-dependent kinase 1/cyclin B (Marthasterias glacialis). As to the kind of experiment: Inhibition of Cyclin-dependent kinase 1-cyclin B of M-phase Marthasterias glacialis oocytes.
Assay [4] concerns the target T1, Glycogen synthase kinase-3. The assay can be described thus: (§1) Residual porcine GSK-3-alpha/beta kinase activity with L240C/N297Q mutant cytochrome P450 2A6 extract. Type of assay: protein assay. Set-up: concentration or dose not given beside the values. Conditions: Sus scrofa; target entry is the homologue from another species. In outline: (§2)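 E. coli expressing the P450 2A6 variant plus reductase were grown 42 h at 30 °C with the indole added. DMSO extract (0.3 µL) was tested on axin-purified porcine GSK-3α/β with GS-1 peptide in buffer A, 15 µM [γ-33P]ATP, 30 °C. Residual activity given as % of a DMSO control. Means of duplicates.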

Assay [5] concerns the target T2, Cyclin-dependent kinase 5/CDK5 activator 1 (Homo sapiens) (UniProt Q00535+Q15078). As to the kind of experiment: Residual Cyclin-dependent kinase 5-p35nck5a activity with L240C/N297Q mutant cytochrome P450 2A6 extract. Type of assay: protein-complex assay. In outline:
(§3)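 The indole was fed to E. coli expressing the P450 2A6 variant with NADPH-P450 reductase, grown 42 h at 30 °C. Extract in DMSO (0.3 µL) was added to the CDK5/p25 histone H1 assay: buffer C, 15 µM [γ-33P]ATP, 30 °C. Residual activity given as % of a DMSO-only control. Means of duplicates.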

Assay [6] deals with T2, Cyclin-dependent kinase 5/CDK5 activator 1 (Homo sapiens). The assay can be described thus: Residual Cyclin-dependent kinase 5-p35nck5a activity with wild-type cytochrome P450 2A6 extract. Type of assay: protein-complex assay. In outline:
as §3

The target in assay [7] is T1, Glycogen synthase kinase-3. As to the kind of experiment: Residual porcine GSK-3-alpha/beta kinase activity with wild-type cytochrome P450 2A6 extract. Type of assay: protein assay. Conditions: Sus scrofa, target entry is the homologue from another species. Summed up: as §2
The target of assay [8] is T1, Glycogen synthase kinase-3. As to the kind of experiment: (§4) Residual porcine GSK-3-alpha/beta kinase activity with L240C mutant cytochrome P450 2A6 extract. Conditions: Sus scrofa; target entry is the homologue from another species. Type of assay: protein assay. In outline: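 GSK-3α/β from porcine brain, purified on immobilized axin and diluted 1/100, assayed in buffer A with GS-1 peptide substrate and 15 µM [γ-33P]ATP for 30 min at 30 °C. Phosphate incorporation read on P81 filters by scintillation counting. Bacterial extract in DMSO added; residual activity given as % of DMSO control, mean of duplicates.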

Assay [9] concerns the target T2, Cyclin-dependent kinase 5/CDK5 activator 1 (Homo sapiens). The assay can be described thus: Residual Cyclin-dependent kinase 5-p35nck5a activity with L240C-mutant cytochrome P450 2A6 extract. Type of assay: protein-complex assay.
Assay [10] concerns the target T1, Glycogen synthase kinase-3. The description is as §1. Type of assay: protein assay. Conditions: Sus scrofa; target entry is the homologue from another species. In outline:
as §2

Assay [11] has as its target T1, Glycogen synthase kinase-3. The assay is described as §4. Conditions: Sus scrofa; target entry is the homologue from another species. Type of assay: protein assay. In outline:
as §2
The source holds these as a separate data set.

Bounds are passed on as bounds.

T1 sequence (P49840 whole entry, looked up): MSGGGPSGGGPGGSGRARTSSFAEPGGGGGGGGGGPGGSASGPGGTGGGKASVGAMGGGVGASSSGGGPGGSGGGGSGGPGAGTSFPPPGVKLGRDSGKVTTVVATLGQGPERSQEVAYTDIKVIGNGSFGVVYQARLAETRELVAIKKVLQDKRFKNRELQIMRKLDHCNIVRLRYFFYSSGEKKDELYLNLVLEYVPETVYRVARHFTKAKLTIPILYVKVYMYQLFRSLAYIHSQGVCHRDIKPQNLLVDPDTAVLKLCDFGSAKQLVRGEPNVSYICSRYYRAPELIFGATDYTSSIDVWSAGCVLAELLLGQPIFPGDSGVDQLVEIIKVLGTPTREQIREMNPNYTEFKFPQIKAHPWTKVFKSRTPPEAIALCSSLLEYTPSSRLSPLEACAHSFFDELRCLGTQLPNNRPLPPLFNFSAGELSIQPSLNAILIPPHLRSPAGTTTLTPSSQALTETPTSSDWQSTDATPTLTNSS
T1 sequence (P49841 whole entry, looked up): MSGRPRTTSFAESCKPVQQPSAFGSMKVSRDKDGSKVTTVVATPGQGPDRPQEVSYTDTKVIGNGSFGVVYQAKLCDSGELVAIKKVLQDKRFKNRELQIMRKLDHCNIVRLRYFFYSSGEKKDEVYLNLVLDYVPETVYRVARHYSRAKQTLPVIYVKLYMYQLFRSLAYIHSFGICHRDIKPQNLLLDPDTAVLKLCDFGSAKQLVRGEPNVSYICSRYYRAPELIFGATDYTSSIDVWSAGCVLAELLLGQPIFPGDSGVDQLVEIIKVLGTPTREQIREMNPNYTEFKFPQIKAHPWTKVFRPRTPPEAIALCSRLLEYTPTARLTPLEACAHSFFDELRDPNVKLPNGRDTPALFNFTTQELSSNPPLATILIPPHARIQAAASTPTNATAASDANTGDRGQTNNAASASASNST
T2 sequence (Q00535 whole entry): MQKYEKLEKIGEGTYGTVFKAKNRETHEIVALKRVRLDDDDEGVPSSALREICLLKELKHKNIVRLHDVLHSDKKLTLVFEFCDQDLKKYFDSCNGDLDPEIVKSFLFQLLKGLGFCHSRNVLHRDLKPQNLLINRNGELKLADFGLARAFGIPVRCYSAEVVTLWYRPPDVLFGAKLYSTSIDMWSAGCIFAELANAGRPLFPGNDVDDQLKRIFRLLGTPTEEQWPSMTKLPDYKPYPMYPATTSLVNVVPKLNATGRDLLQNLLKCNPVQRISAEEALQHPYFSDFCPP
T2 sequence (Q15078 99-307 partner limits assumed): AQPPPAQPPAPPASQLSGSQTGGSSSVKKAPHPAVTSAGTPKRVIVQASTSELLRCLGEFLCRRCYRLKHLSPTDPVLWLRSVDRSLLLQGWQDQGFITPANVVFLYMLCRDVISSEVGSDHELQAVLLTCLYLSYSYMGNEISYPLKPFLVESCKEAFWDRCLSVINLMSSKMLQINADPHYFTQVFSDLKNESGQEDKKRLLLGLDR
Sequence of Cyclin-dependent kinase 5/CDK5 activator 1 (Q00535 whole entry, the tested form may be a part): as the sequence (Q00535 whole entry) above
Sequence of Cyclin-dependent kinase 5/CDK5 activator 1 (Q15078 whole entry, further chain, the tested form may be a part): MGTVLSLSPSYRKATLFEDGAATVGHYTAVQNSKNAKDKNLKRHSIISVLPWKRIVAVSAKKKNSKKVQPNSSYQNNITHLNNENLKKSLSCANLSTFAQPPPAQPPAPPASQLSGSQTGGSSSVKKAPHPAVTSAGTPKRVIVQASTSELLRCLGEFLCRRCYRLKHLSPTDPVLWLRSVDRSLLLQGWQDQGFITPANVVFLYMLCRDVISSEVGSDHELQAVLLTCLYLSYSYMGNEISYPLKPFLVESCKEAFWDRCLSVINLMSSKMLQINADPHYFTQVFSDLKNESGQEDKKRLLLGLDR

In the case of `COc1ccc2c(c1)C(=O)C(c1c(O)[nH]c3ccccc13)=N2`, the IC50 (commonly the midpoint of a concentration-inhibition curve) came out at 1200 nM in assay [1], 600 nM in assay [2] and 2100 nM in assay [3].

In the case of `COC(=O)c1ccc2[nH]ccc2c1`, the residual activity in [4] is 71%; in assay [5], 99%.

For the compound `c1ccc2[nH]ccc2c1`, the residual activity worked out at 78% in assay [6], 76% in assay [4], 81% in assay [5] and 68% in assay [7].

Turning to `Fc1ccc2cc[nH]c2c1`, the values for the residual activity in assay [4] and in assay [5] were 87% and 97%, respectively.

For the compound `O=[N+]([O-])c1ccc2cc[nH]c2c1`, the residual activity in assay [5] is 107%; in assay [7] (in the assay text read “cytochrome P450 2A6 L240C/N297Q mutant” for “wild-type cytochrome P450 2A6”), 63%.

With `Cc1ccc2[nH]ccc2c1`, the residual activity in [6] amounted to 89%; in assay [4] it was 15%; in assay [5], 19%; in assay [7] it was 45%.

For `COc1ccc2[nH]c(O)c(C3=Nc4ccccc4C3=O)c2c1`, the results for the IC50 in assay [1], in assay [2] and in assay [3] were 1200 nM, 800 nM and 1500 nM, respectively.

Take `COc1ccc2c(c1)C(=O)C(c1c(O)[nH]c3ccc(OC)cc13)=N2`: the IC50 was 800 nM in assay [1], 200 nM in assay [2] and 400 nM in assay [3].

`O=C1Nc2ccccc2/C1=C1/Nc2ccccc2C1=O` [INDIRUBIN] had a concentration for half-maximal inhibition (IC50) in assay [2] of 2500 nM.

In the case of `Nc1ccc2[nH]ccc2c1`, the residual activity in [4] was 42%; in assay [5], 73%.

For the compound `c1cnc2[nH]ccc2c1`, the results for the residual activity in assay [4] and in assay [5] were 89% and 103%, respectively.

Consider `COc1ccc2[nH]ccc2c1`, for which the residual activity was found to be 55% in [8], 3% in [4], 3% in assay [5] and 87% in [9].

In the case of `COc1ccc2c(c1)C(=O)C(c1[nH]c3ccccc3c1O)=N2`, the IC50 in assay [1], in [2] and in [3] was more than 100000 nM throughout.

`COc1cc2cc[nH]c2cc1OC`: the residual activity in assay [4] amounted to 62%; in assay [5], 80%.

Regarding `O=C1/C(=C2\Nc3ccccc3C2=O)Nc2ccccc21` [INDIGO], the IC50 in assay [1] and in [2] was more than 100000 nM in each case.

With `COc1ccc2c(c1)C(=O)C(c1[nH]c3ccc(OC)cc3c1O)=N2`, the half-inhibitory concentration (IC50) was found to be 26000 nM in assay [1], 6000 nM in [2] and 1200 nM in assay [3].

For `Cc1ccc2[nH]c(O)c(C3=Nc4ccccc4C3=O)c2c1`, the IC50 in [1] worked out at 5000 nM; in assay [2], 800 nM.

As for `Clc1cccc2cc[nH]c12`, the residual activity was found to be 82% in assay [5] and 110% in assay [10].

Turning to `Cc1ccc2c(c1)C(=O)C(c1c(O)[nH]c3ccccc13)=N2`, the IC50 in assay [1] was 1900 nM; in assay [2] it was 550 nM.

With `Brc1ccc2[nH]ccc2c1`, the residual activity in assay [11] turned out to be 22%; in [5], 56%; in assay [10] it was 25%; in [9], 44%.

Take `Cc1cccc2cc[nH]c12`: the residual activity in assay [4] turned out to be 59%; in assay [5], 90%.
